Test results reported in ChEMBL document CHEMBL5321206, “New amidine-benzenesulfonamides as iNOS inhibitors for the therapy of the triple negative breast cancer” (Eur J Med Chem, 2023).
Activity calls are given as the source filed them. No cut-off for these calls is given here.

Experiments:
[1] = target: T1, Nitric oxide synthase, inducible (Homo sapiens, UniProt P35228); experiment: Inhibition of N-terminal his6-tagged recombinant human iNOS expressed in Escherichia coli at 1 uM preincubated for 15 mins followed by NADPH addition and measured after 30 mins by HPLC analysis relative to control; conditions: time 45.0 min
T1 sequence (P35228 whole entry): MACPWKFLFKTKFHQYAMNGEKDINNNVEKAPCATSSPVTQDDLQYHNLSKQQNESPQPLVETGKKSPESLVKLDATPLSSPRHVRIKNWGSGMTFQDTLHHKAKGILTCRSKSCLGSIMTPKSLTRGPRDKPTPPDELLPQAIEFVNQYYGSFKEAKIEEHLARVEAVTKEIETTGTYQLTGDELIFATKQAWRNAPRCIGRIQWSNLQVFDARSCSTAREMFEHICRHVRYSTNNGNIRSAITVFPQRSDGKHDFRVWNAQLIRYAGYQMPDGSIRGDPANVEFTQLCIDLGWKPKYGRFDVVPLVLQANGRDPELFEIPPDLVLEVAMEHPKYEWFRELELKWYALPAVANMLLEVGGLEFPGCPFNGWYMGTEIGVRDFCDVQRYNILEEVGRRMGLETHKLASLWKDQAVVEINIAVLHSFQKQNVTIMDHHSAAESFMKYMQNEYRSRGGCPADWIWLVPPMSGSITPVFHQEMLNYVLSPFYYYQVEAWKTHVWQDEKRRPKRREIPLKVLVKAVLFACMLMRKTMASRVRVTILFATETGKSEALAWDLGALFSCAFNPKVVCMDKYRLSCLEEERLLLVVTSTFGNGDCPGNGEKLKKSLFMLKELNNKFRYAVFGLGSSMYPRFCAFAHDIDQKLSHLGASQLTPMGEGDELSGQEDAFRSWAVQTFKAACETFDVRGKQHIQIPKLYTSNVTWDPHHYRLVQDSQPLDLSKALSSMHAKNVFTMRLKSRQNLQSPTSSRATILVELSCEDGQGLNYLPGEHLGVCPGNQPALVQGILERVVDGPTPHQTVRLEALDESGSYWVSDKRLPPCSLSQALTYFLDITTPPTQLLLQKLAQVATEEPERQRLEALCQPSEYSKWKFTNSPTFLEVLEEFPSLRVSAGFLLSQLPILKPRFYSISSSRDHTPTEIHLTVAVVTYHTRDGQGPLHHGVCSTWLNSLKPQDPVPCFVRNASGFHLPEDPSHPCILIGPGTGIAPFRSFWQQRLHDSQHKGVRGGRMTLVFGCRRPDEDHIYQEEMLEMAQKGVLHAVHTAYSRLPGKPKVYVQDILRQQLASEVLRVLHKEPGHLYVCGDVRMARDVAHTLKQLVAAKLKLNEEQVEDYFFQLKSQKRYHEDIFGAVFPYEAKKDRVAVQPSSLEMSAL
Summary of the method: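 Recombinant human iNOS in 100 mM HEPES pH 7.4 with 0.1 mM CaCl2, 1 mM DTT, 0.5 mg/mL BSA, 10 μM FMN, 10 μM FAD, 30 μM BH4, 10 μg/mL calmodulin and 10 μM L-Arg. Compound pre-incubated 15 min at 37 °C. NADPH added to start the reaction, run 30 min at 37 °C, stopped with cold CH3CN. Product measured by OPA/NAC derivatization and fluorescence HPLC (ex 335/em 439 nm). […] IC50 from seven concentrations in triplicate, mean ± SD.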

[2] = target: T2, Nitric oxide synthase 3 (Bos taurus) (UniProt P29473); experiment: Inhibition of full length N-terminal his-tagged bovine eNOS (2 to 1205 residues) expressed in Escherichia coli at 10 uM preincubated for 15 mins followed by NADPH addition and measured after 30 mins by HPLC analysis relative to control; conditions: time 45.0 min
T2 sequence (whole entry): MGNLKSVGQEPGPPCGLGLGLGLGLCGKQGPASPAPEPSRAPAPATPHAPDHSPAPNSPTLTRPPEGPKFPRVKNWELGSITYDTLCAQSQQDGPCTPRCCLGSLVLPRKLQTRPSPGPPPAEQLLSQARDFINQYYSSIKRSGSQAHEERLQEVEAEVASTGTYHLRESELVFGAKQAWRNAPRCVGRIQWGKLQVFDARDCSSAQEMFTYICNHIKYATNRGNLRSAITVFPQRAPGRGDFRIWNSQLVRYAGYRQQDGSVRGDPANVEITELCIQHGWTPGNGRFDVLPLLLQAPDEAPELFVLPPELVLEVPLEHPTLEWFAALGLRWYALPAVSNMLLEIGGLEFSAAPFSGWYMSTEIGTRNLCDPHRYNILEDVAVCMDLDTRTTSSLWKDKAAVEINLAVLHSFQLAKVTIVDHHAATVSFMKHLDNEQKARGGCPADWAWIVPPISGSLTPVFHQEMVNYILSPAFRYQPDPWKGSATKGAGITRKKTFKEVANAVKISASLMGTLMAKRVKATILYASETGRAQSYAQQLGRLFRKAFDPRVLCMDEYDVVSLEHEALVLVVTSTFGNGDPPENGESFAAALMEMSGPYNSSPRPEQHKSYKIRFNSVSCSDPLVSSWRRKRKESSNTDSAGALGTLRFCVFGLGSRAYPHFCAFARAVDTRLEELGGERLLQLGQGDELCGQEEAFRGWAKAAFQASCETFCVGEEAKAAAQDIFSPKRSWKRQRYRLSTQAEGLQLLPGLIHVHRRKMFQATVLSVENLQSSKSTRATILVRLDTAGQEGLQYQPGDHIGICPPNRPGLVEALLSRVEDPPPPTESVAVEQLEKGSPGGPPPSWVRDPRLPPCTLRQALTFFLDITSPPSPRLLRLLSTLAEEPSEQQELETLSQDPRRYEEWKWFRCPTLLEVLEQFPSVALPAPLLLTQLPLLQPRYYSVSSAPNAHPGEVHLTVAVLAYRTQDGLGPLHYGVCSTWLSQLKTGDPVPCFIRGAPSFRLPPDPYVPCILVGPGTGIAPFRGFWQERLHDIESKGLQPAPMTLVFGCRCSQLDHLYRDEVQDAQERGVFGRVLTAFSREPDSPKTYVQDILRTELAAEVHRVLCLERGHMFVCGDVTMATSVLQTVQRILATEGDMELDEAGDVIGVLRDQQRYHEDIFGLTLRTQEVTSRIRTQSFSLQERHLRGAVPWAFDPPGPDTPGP
Summary of the method: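 Recombinant bovine eNOS in HEPES buffer with 2 mM CaCl2 plus the same cofactor mix as the iNOS assay (DTT, BSA, FMN, FAD, BH4, calmodulin, 10 μM L-Arg). Compound pre-incubated 15 min at 37 °C. NADPH-started reaction run 30 min at 37 °C, quenched with cold CH3CN. Read by OPA/NAC fluorescence HPLC. […] IC50 from seven concentrations in triplicate.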

[3] = target: T1, Nitric oxide synthase, inducible; experiment: Inhibition of iNOS (unknown origin)
MDA-MB-231 [4] = experiment: Antiproliferative activity against human MDA-MB-231 cells assessed as reduction in cell viability measured after 5 days by PrestoBlue reagent based assay; type: functional; conditions: MDA-MB-231, 120 h
Summary of the method: (§1)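 MDA-MB-231 cells grown in DMEM with 10% FBS and 2 mM L-glutamine. Seeded 2000 cells/well, grown 24 h, then treated 5 days over 0.001–100 μM in triplicate wells. Read with PrestoBlue (10% v/v, 120 min), fluorescence ex 540/em 590 nm. Normalized to 0.1% DMSO controls. EC50 from sigmoidal variable-slope fit, mean ± SD, n = 3 independent experiments.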

MDA-MB-231 [5] = experiment: Inhibition of cell migration in human MDA-MB-231 cells assessed as reduction in wound closure incubated for 24 hrs by microscopic analysis; type: functional; design: scale not given: the % may be the effect or the level left
Summary of the method: (§2)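 MDA-MB-231 cells seeded 20×10^4 cells/well, incubated 12 h, then serum-starved (1% FBS) for 24 h. Monolayer scratched with a pipette tip, washed with PBS and treated at 25 μM in starvation medium, with 0.1% DMSO as control. Wound imaged at 0 and 24 h (4× objective). Wound area measured to give percent closure.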

MDA-MB-231 [6] = experiment: Inhibition of cell migration in human MDA-MB-231 cells assessed as reduction in cell motility incubated for 24 hrs by scratch wound healing assay; type: functional, cell-based; summary of the method: as §2
MCF-12A [7] = experiment: Antiproliferative activity against human MCF-12A cells assessed as reduction in cell viability measured after 5 days by PrestoBlue reagent based assay; type: functional; conditions: 120 h
Summary of the method: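 MCF-12A cells (DMEM/F12 1:1, 5% equine serum, EGF, hydrocortisone, cholera toxin, insulin) seeded 2000 cells/well, grown 24 h, then exposed 5 days to 0.001–100 μM in triplicate. Read with PrestoBlue (10% v/v, 120 min), ex 540/em 590 nm. Normalized to 0.1% DMSO controls. EC50 from sigmoidal variable-slope fit, mean ± SD of 3 independent experiments.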

[8] = target: T1, Nitric oxide synthase, inducible; experiment: Inhibition of N-terminal his6-tagged recombinant human iNOS expressed in Escherichia coli preincubated for 15 mins followed by NADPH addition and measured after 30 mins by HPLC analysis
Summary of the method: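 Recombinant human iNOS in 100 mM HEPES pH 7.4 with 0.1 mM CaCl2, 1 mM DTT, 0.5 mg/mL BSA, 10 μM FMN, 10 μM FAD, 30 μM BH4, 10 μg/mL calmodulin and 10 μM L-Arg. NADPH added to start the reaction, run 30 min at 37 °C, stopped with cold CH3CN. IC50 from seven concentrations in triplicate, mean ± SD.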

MCF-12A [9] = experiment: Antiproliferative activity against human MCF-12A cells assessed as reduction in cell viability at 50 uM measured after 5 days by PrestoBlue reagent based assay relative to control; type: functional; conditions: time 5 day
Summary of the method: (§3)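 MCF-12A cells grown in DMEM/F12 (1:1) with 5% equine serum, EGF, hydrocortisone, cholera toxin and insulin, at 37 °C and 5% CO2. Seeded 2000 cells/well in triplicate and grown 24 h, then treated 5 days. Read with PrestoBlue (10% v/v, 120 min), fluorescence ex 540/em 590 nm. Viability normalized to 0.1% DMSO-treated cells (100%).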

[10] = Metabolic stability in rat liver microsome assessed as hepatic clearance pretreated for 5 mins followed by NADPH and measured after 60 mins by HPLC analysis; type: ADME; conditions: liver microsomes, time 65 min
Summary of the method: (§4)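 Compound from 2 mM DMSO stock diluted in PBS with Sprague–Dawley rat liver microsomes and warmed 5 min at 37 °C. NADPH (10 mM stock) added, incubated 60 min at 37 °C, quenched with cold CH3CN and centrifuged. At least three repeats, verapamil as positive control. CLint scaled using 45 mg microsomal protein/g liver and 40 g liver/kg body weight.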

[11] = Metabolic stability in rat liver microsome assessed as half life pretreated for 5 mins followed by NADPH and measured after 60 mins by HPLC analysis; type: ADME; conditions: liver microsomes, time 65 min; summary of the method: as §4
MCF-12A [12] = experiment: Antiproliferative activity against human MCF-12A cells assessed as reduction in cell viability at 25 uM measured after 5 days by PrestoBlue reagent based assay relative to control; type: functional; conditions: time 5.0 day; summary of the method: as §3
Nitric oxide synthase 3 = target: T3, Nitric oxide synthase 3 (Bos taurus, UniProt P29473); experiment: Inhibition of full length N-terminal his-tagged bovine eNOS (2 to 1205 residues) expressed in Escherichia coli preincubated for 15 mins followed by NADPH addition and measured after 30 mins by HPLC analysis
T3 sequence (P29473 whole entry): T2 sequence (whole entry)
Summary of the method: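 Recombinant bovine eNOS in HEPES buffer with 2 mM CaCl2 plus the same cofactor mix as the iNOS assay (DTT, BSA, FMN, FAD, BH4, calmodulin, 10 μM L-Arg). NADPH-started reaction run 30 min at 37 °C, quenched with cold CH3CN. Read by OPA/NAC fluorescence HPLC. IC50 from seven concentrations in triplicate.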

MDA-MB-231 (human) = experiment: Potency index, ratio of 1400W EC50 to test compound EC50 for antiproliferative activity against human MDA-MB-231 cells assessed as reduction in cell viability measured after 5 days by PrestoBlue reagent based assay; conditions: time 5 day
MDA-MB-231 [13] = experiment: Antiproliferative activity against human MDA-MB-231 cells assessed as reduction in cell viability upto 100 uM measured after 5 days by PrestoBlue reagent based assay; type: functional; conditions: time 5.0 day; summary of the method: as §1

| Structure (SMILES) | inhibition [1] | inhibition [2] | other results |
| --- | --- | --- | --- |
| N=C(NCc1ccc(NS(=O)(=O)c2ccc([N+](=O)[O-])cc2)cc1)c1ccc(C(F)(F)F)cc1 | inactive | inactive |  |
| COC(=O)[C@@H](N)CCCNC(=N)N[N+](=O)[O-] [L-NAME] |  |  | IC50 [3]: 13.5 µM |
| N=C(NCc1cccc(CNS(=O)(=O)c2ccc([N+](=O)[O-])cc2)c1)c1ccc(Cl)cc1 | 65% | 19% |  |
| N=C(NCc1ccc(NS(=O)(=O)c2ccc([N+](=O)[O-])cc2)cc1)c1ccc(Cl)cc1 | 69% | 46% |  |
| Br.Cc1ccc(S(=O)(=O)NCc2cccc(CNC(=N)c3ccccc3)c2)cc1 | 83% | inactive | EC50 (MDA-MB-231 [4]): 24.7 µM; Activity (MDA-MB-231 [5]): 15%; Activity (MDA-MB-231 [6]): Active; EC50 (MCF-12A [7]): 79 µM; IC50 [8]: 0.065 µM; Activity (MCF-12A [9]): 91%; CLint scaled [10]: 39.6 mL/min/kg; half-life [11]: 38 min; Activity (MCF-12A [12]): inactive; IC50 (Nitric oxide synthase 3): > 50 µM; Ratio EC50 (MDA-MB-231 (human)): 4 |
| CC(=N)NCc1cccc(CNS(=O)(=O)c2ccc(C)cc2)c1 | inactive | inactive |  |
| N=C(NCc1ccc(NS(=O)(=O)c2ccc([N+](=O)[O-])cc2)cc1)c1ccccc1 | 52% | inactive | EC50 (MDA-MB-231 [4]): > 100 µM; Activity (MDA-MB-231 [13]): inactive; IC50 [8]: 0.832 µM; IC50 (Nitric oxide synthase 3): > 50 µM |
| N=C(NCc1cccc(CNS(=O)(=O)c2ccc([N+](=O)[O-])cc2)c1)c1ccc(C(F)(F)F)cc1 | 72% | 26% |  |
| CC(=N)NCc1ccc(NS(=O)(=O)c2ccc([N+](=O)[O-])cc2)cc1 | inactive | inactive |  |
| CC(=N)NCc1cccc(CN)c1 [1400W] |  |  | EC50 (MDA-MB-231 [4]): > 100 µM |
| Cc1ccc(S(=O)(=O)NCc2cccc(CNC(=N)c3ccc(C(F)(F)F)cc3)c2)cc1 | 59% | 28% |  |
| Cc1ccc(S(=O)(=O)NCc2cccc(CNC(=N)c3ccc(Cl)cc3)c2)cc1 | 72% | 18% |  |
| N=C(NCc1cccc(CNS(=O)(=O)c2ccc([N+](=O)[O-])cc2)c1)c1ccccc1 | 71% | 35% |  |
